We go through twelve molecules from ChEMBL document CHEMBL4823328, “Structure-Guided Design of d-Galactal Derivatives with High Affinity and Selectivity for the Galectin-8 N-Terminal Domain” (ACS Med Chem Lett, 2021).

Data set [1] deals with MDA-MB-231. Nature of the data set: Cytotoxicity against human MDA-MB-231 cells assessed as cell viability at 1 to 100 uM measured after 24 hrs by MTS assay. Format: functional, cell-based. Conditions: dose 1-100 µM. In a few lines: (§1)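 MTS viability assay on human PBMCs and on the K562 and MDA-MB-231 cancer lines. The cancer lines were exposed to 1–100 μM compound, and PBMCs to concentrations up to 100 μM. Read-out was the MTS tetrazolium reduction signal.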
(Formazan colour is commonly taken as a measure of viable cells.)

Data set [2] concerns the target T1, Galectin-8 (Homo sapiens) (UniProt O00214).
T1 sequence (whole entry): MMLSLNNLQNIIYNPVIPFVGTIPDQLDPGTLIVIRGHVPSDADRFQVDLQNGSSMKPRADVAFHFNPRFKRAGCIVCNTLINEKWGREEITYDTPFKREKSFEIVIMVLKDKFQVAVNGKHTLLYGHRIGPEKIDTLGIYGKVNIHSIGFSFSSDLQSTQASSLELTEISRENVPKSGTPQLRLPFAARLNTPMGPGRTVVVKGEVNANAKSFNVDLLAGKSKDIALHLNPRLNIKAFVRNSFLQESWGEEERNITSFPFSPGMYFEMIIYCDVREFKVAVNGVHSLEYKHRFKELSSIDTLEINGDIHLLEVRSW
As to the kind of experiment: Antagonist activity at galactin-8 in human MDA-MB-231 cells assessed as reduction in IL-8 secretion at 100 uM measured after 24 hrs by flow cytometry relative to control. Type of data set: cell-based. Further details: scale not given: the % may be the effect or the level left. In short, it runs like this:
(§2)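 MDA-MB-231 cells, which express galectin-8 endogenously, were incubated with the compounds at 10 or 100 μM. Secreted IL-6 and IL-8 were quantified in pg/mL and compared with untreated cells. Values are means ± SEM from three independent experiments, with significance tested against untreated controls. Cell viability at the same concentrations was checked separately by MTS assay.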

Data set [3] concerns the target T1, Galectin-8 (Homo sapiens). Nature of the data set: Antagonist activity at galactin-8 in human MDA-MB-231 cells assessed as reduction in IL-6 secretion at 100 uM measured after 24 hrs by flow cytometry relative to control. Format: cell-based. Further details: scale not given: the % may be the effect or the level left. In short, it runs like this: as §2
Data set [4] relates to K562. As to the kind of experiment: Cytotoxicity against human K562 cells assessed as cell viability at 1 to 100 uM measured after 24 hrs by MTS assay. Format: functional, cell-based. The following applies: dose 1-100 µM. In short, it runs like this:
as §1

The target of data set [5] is T1, Galectin-8 (Homo sapiens). As to the kind of experiment: Antagonist activity at galactin-8 in human MDA-MB-231 cells assessed as reduction in IL-6 secretion at 10 uM measured after 24 hrs by flow cytometry relative to control. Type of data set: cell-based. Further details: scale not given: the % may be the effect or the level left. In a few lines:
as §2
(In general: Flow cytometry measures light scatter and fluorescence of single cells or particles in a stream.)

The nature of data set [6]: Cytotoxicity against human PBMC cells assessed as cell viability upto 100 uM measured after 24 hrs by MTS assay. Format: cell-based. In a few lines: as §1
The species entered for data set [7] is Homo sapiens. Nature of the data set: Selectivity for human galectin-8N over human galectin-9 C terminal domain.
For data set [8], the species on record is Homo sapiens. Nature of the data set: Selectivity for human galectin-8N over human galectin-4 N terminal domain.
For data set [9], the species on record is Homo sapiens. Nature of the data set: Selectivity for human galectin-8N over human galectin-1.
The target in data set [10] is T1, Galectin-8 (Homo sapiens). As to the kind of experiment: Binding affinity to human galectin-8 C terminal domain assessed as dissociation constant measured up to 1500 uM by competitive fluorescence polarization assay. Conditions: dose microM <=1500. On the technique in general: Fluorescence polarisation rises when a labelled molecule tumbles more slowly, as on binding a larger partner.

Data set [11] deals with T2, Galectin-2 (Homo sapiens) (UniProt P05162).
T2 sequence (whole entry): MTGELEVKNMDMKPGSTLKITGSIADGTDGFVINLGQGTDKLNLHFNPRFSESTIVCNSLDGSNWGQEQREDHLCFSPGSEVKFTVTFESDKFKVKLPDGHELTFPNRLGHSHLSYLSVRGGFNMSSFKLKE
Nature of the data set: Binding affinity to human galectin-2 assessed as dissociation constant measured up to 1500 uM by competitive fluorescence polarization assay. The following applies: dose microM <=1500.

The target in data set [12] is T3, Galectin-7 (Homo sapiens, UniProt P47929). Nature of the data set: Binding affinity to human galectin-7 assessed as dissociation constant by competitive fluorescence polarization assay.
T3 sequence (P47929 whole entry): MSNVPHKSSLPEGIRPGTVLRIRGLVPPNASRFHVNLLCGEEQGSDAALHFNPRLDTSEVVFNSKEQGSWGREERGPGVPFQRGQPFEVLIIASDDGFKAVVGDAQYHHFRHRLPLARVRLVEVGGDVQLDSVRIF
Data set [13] concerns the target Galectin-1 (Homo sapiens) (UniProt P09382). As to the kind of experiment: Binding affinity to human galectin-1 assessed as dissociation constant measured up to 1500 uM by competitive fluorescence polarization assay. The following applies: dose microM <=1500.
Data set [14] deals with T4, Galectin-9 (Homo sapiens, UniProt O00182). As to the kind of experiment: Binding affinity to human galectin-9 C terminal domain assessed as dissociation constant measured up to 1500 uM by competitive fluorescence polarization assay. The following applies: dose microM <=1500.
T4 sequence (O00182 whole entry, the tested form may be a part): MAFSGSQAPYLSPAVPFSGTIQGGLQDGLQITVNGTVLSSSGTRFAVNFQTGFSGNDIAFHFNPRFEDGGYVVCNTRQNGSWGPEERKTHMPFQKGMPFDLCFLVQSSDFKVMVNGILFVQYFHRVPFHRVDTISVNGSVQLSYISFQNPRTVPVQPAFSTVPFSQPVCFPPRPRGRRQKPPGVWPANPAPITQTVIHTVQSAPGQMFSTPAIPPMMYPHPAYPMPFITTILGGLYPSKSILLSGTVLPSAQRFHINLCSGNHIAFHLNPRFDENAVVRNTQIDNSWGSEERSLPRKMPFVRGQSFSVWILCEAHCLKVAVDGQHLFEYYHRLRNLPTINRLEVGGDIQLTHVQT
Data set [15] is filed under the species Homo sapiens. Nature of the data set: Selectivity for human galectin-8N over human galectin-8 C terminal domain.
The species named for data set [16] is Homo sapiens. Nature of the data set: Selectivity for human galectin-8N over human galectin-9 N terminal domain.
For data set [17], the species on record is Homo sapiens. As to the kind of experiment: Selectivity for human galectin-8N over human galectin-3.
The species entered for data set [18] is Homo sapiens. Nature of the data set: Selectivity for human galectin-8N over human galectin-2.
The species entered for data set [19] is Homo sapiens. Nature of the data set: Selectivity for human galectin-8N over human galectin-4 C terminal domain.
Data set [20] addresses T4, Galectin-9. Nature of the data set: Binding affinity to human galectin-9 C terminal domain assessed as dissociation constant by competitive fluorescence polarization assay.
Data set [21] has as its target T5, Galectin-2 (Homo sapiens, UniProt P05162).
T5 sequence (P05162 whole entry): T2 sequence (whole entry)
As to the kind of experiment: Binding affinity to human galectin-2 assessed as dissociation constant by competitive fluorescence polarization assay.

The target of data set [22] is T4, Galectin-9. As to the kind of experiment: Binding affinity to human galectin-9 N terminal domain assessed as dissociation constant measured up to 1500 uM by competitive fluorescence polarization assay. Conditions: dose microM <=1500.
The target in data set [23] is T6, Galectin-4 (Homo sapiens) (UniProt P56470).
T6 sequence (whole entry): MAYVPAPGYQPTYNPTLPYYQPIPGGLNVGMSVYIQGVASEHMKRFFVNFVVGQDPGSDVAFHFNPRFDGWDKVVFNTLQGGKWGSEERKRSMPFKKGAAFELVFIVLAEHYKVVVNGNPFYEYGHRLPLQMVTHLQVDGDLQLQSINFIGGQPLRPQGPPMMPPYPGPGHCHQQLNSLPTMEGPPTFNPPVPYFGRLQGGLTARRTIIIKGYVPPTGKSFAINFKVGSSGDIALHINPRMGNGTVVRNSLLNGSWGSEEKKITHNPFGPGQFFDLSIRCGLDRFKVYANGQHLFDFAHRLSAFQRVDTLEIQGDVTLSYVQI
Nature of the data set: Binding affinity to human galectin-4 N terminal domain assessed as dissociation constant measured up to 1500 uM by competitive fluorescence polarization assay. Conditions: dose microM <=1500.

The target in data set [24] is T3, Galectin-7. Nature of the data set: Binding affinity to human galectin-7 assessed as dissociation constant measured up to 1500 uM by competitive fluorescence polarization assay. The following applies: dose microM <=1500.
For data set [25], the target named is T7, Galectin-4 (Homo sapiens, UniProt P56470).
T7 sequence (P56470 whole entry): T6 sequence (whole entry)
Nature of the data set: Binding affinity to human galectin-4 N terminal domain assessed as dissociation constant by competitive fluorescence polarization assay.

For data set [26], the target named is T7, Galectin-4. As to the kind of experiment: Binding affinity to human galectin-4 C terminal domain assessed as dissociation constant by competitive fluorescence polarization assay.
The target in data set [27] is T4, Galectin-9. As to the kind of experiment: Binding affinity to human galectin-9 N terminal domain assessed as dissociation constant by competitive fluorescence polarization assay.
The target of data set [28] is T8, Galectin-8 (Homo sapiens, UniProt O00214).
T8 sequence (O00214 whole entry): T1 sequence (whole entry)
As to the kind of experiment: Binding affinity to human galectin-8 C terminal domain assessed as dissociation constant by competitive fluorescence polarization assay.

Activity calls are given as the source filed them. The calls are words filed in the database; no cut-off is given here. Bounds are passed on as bounds.

Galectin-1 (Homo sapiens), sequence (P09382 whole entry, the tested form may be a part): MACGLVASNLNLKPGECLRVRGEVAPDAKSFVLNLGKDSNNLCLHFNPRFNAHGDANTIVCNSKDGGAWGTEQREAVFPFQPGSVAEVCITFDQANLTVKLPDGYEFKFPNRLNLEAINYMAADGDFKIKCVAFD

As for `Cn1c(CO[C@@H]2[C@@H](O)[C@@H](Sc3ccc(Cl)c(Cl)c3)O[C@H](CO)[C@@H]2O)nc2ccc(C(=O)O)cc21`, the result in data set [1] and in data set [4] was inactive. Besides, the Activity in [2] was 55%; in [3], 65%; in data set [5], 15%; in data set [6], “Non-Toxic”.

`COC(=O)c1ccc2ccc(CO[C@@H]3C=CO[C@H](CO)[C@@H]3O)nc2c1`: the Selectivity ratio in [7], in data set [8], in data set [9], in data set [15], in data set [16] and in [17] was more than 2 throughout. The Selectivity ratio in data set [18] and in data set [19] was more than 2 in each case. In addition, the result in data set [10], in data set [11], in data set [13] and in data set [14] was inactive. In addition, in data set [12], the Kd (as a rule, the concentration at which binding is half-saturated) is “Not Active”.

Turning to `COC(=O)c1ccc2nc(CO[C@@H]3C=CO[C@H](CO)[C@@H]3O)n(C)c2c1`, the Selectivity ratio in data set [8], in [9], in data set [15], in [16], in [17] and in data set [19] was more than 2 throughout. Besides, the Kd result in [12], in data set [20] and in data set [21] was “Not Active” throughout. Also, the outcome in [22] was inactive.

Regarding `O=C(O)c1ccc2ccc(CO[C@@H]3C=CO[C@H](CO)[C@@H]3O)nc2c1`, the Selectivity ratio in data set [7], in [8], in data set [9], in [15], in data set [16] and in data set [17] was more than 2 in each case. The Selectivity ratio in data set [18] and in data set [19] was more than 2 in each case. Moreover, the outcome in data set [23], in [14] and in [24] was inactive.

For the molecule `OC[C@H]1OC=C[C@@H](O)[C@H]1O`, the Selectivity ratio is more than 2 in data set [7]; 1.8 in data set [8]; 1.2 in [9]; more than 2 in [15]; more than 2 in data set [16]; more than 2 in [17]. Also, in data set [19], the Selectivity ratio was more than 2. Also, the dissociation constant Kd result in data set [12] and in data set [21] was “Not Active” in each case. For the same molecule, in data set [22], the outcome was inactive.

In the case of `COC(=O)c1ccc2nc(CO[C@@H]3C=CO[C@H](CO)[C@@H]3O)[nH]c2c1`, the Selectivity ratio in data set [7], in data set [8], in data set [9], in data set [15], in [16] and in data set [17] was more than 2 in each case. For the same molecule, in [19], the Selectivity ratio was more than 2. Also, the Kd result in data set [12] and in data set [21] was “Not Active” in each case. Also, the outcome in data set [13], in data set [14] and in data set [22] was inactive.

With `CCOC(=O)c1ccc2c(c1)nc(CO[C@@H]1C=CO[C@H](CO)[C@@H]1O)n2C`, the Selectivity ratio in data set [9] was 1.2; in data set [15], more than 2; in data set [17], 0.99. The Kd result in data set [25], in [26], in [12], in data set [20], in [27] and in data set [21] was “Not Active” in each case.

For the molecule `Cn1c(CO[C@@H]2C=CO[C@H](CO)[C@@H]2O)nc2cc(C(=O)O)ccc21`, the Selectivity ratio is more than 2 in data set [7]; more than 2 in [8]; 1.4 in data set [9]; more than 2 in [15]; more than 2 in data set [16]; 0.95 in data set [17]. Moreover, the Selectivity ratio in [19] is more than 2. The Kd result in [12] and in data set [21] was “Not Active” throughout. Also, the outcome in data set [14] and in data set [22] was inactive.

As to `O=C(O)c1ccc2nc(CO[C@@H]3C=CO[C@H](CO)[C@@H]3O)[nH]c2c1`, the Selectivity ratio in data set [7], in [8], in data set [9], in data set [15], in [16] and in [17] was more than 2 each time. Besides, the Selectivity ratio in data set [18] and in [19] was more than 2 in each case. Further, the result in data set [1], in data set [4], in data set [13], in data set [24] and in [22] was inactive. For the same molecule, the Kd result in data set [28] is recorded as “Not Active”. Also, in data set [6], the Activity entry was “Non-Toxic”.

Take `Cn1c(CO[C@@H]2C=CO[C@H](CO)[C@@H]2O)nc2ccc(C(=O)O)cc21`: the Selectivity ratio in [7], in data set [8], in data set [15], in data set [16], in data set [18] and in data set [19] was more than 2 each time. Further, the outcome in data set [1], in data set [4], in data set [14] and in data set [24] was inactive. Further, the figures for the Activity in [2], in [3] and in data set [6] were 55%, 65% and “Non-Toxic”, respectively.

In the case of `OC[C@H]1Oc2cc(Cc3ccc(F)cc3)cc3c2[C@@H](OC3)[C@H]1O`, the Selectivity ratio in data set [7], in data set [8], in data set [9], in data set [16], in [17] and in [19] was more than 2 in each case. The Kd result was “Not Active” in data set [28], more than 3 mM in data set [26] (read-out: Kd), “Not Active” in data set [12] and “Not Active” in data set [21].

Take `CO[C@@H]1O[C@H](CO)[C@H](O)[C@H](O)[C@H]1O`: the dissociation constant Kd result in data set [12] is “Not Active”.
